From ChEMBL document CHEMBL3526081 (Drug Metab Dispos, 2011)

Experiments:
[1] = test system: Liver microsome; experiment: Retention time in Sprague-Dawley rat liver microsomes treated with 100 uM cinobufagin at 37 degC after 30 mins by UFLC-DAD-ESI-MS analysis; type: ADME; conditions: 0.5 h
Summary of the method: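 Male Sprague-Dawley rat microsomes (0.3 mg/ml) were incubated with CB (100 µM) at 37°C for 30 min, with and without NADPH-generating system. Separation was on an ODS column at 40°C using an acetonitrile/0.5% formic acid water gradient at 0.4 ml/min, with DAD detection at 294 nm plus ESI-MS.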

[2] = test system: Liver microsome; experiment: Drug level in beagle dog liver microsomes treated with 100 uM cinobufagin at 37 degC after 30 mins by UFLC-ESI-MS analysis in presence of NADPH-generating system; type: ADME, Canis lupus familiaris; conditions: 0.5 h
Summary of the method: (§1)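 Liver microsomes (0.3 mg protein/ml) incubated with 100 µM substrate at 37°C for 30 min, in 100 mM potassium phosphate pH 7.4 with NADPH-generating system (1 mM NADP+, 10 mM glucose 6-phosphate, 1 unit/ml G6PDH, 4 mM MgCl2). Acetonitrile ≤1% final. Stopped with ice-cold acetonitrile and centrifuged. Metabolites identified by UFLC-ESI-MS and quantified by UFLC-DAD at 294 nm against authentic standard curves.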

[3] = Drug level in cynomolgus monkey liver microsomes treated with 100 uM cinobufagin at 37 degC after 30 mins by UFLC-ESI-MS analysis in presence of NADPH-generating system; type: ADME, Macaca fascicularis; conditions: 0.5 h; summary of the method: as §1
[4] = molecular target: Cytochrome P450 3A4 (Homo sapiens, UniProt P08684); experiment: Drug level in human recombinant CYP3A4 expressed in insect cells coexpressing NADPH-P450 reductase measured per pmol of enzyme treated with 50 uM cinobufagin at 37 degC after 30 mins by UFLC-DAD-ESI-MS analysis; conditions: 0.5 h
Cytochrome P450 3A4, sequence (P08684 whole entry): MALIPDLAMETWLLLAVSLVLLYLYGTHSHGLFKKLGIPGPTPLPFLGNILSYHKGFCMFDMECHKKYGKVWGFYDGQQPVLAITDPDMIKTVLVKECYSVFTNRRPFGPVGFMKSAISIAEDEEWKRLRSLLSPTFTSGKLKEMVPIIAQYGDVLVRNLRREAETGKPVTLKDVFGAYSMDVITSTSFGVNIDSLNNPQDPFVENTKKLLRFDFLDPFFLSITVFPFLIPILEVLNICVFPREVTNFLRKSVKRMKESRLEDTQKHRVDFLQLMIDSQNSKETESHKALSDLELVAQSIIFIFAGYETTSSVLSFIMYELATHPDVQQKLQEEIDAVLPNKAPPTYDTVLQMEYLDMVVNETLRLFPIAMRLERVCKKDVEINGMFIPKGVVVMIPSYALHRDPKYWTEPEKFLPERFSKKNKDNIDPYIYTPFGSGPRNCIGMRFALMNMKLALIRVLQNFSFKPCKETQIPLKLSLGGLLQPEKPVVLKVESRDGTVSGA

[5] = molecular target: T1, Cytochrome P450 2A6 (Homo sapiens, UniProt P11509); experiment: Drug level in human recombinant CYP2A6 expressed in insect cells coexpressing NADPH-P450 reductase measured per pmol of enzyme treated with 50 uM cinobufagin at 37 degC after 30 mins by UFLC-DAD-ESI-MS analysis; conditions: 0.5 h
T1 sequence (P11509 whole entry): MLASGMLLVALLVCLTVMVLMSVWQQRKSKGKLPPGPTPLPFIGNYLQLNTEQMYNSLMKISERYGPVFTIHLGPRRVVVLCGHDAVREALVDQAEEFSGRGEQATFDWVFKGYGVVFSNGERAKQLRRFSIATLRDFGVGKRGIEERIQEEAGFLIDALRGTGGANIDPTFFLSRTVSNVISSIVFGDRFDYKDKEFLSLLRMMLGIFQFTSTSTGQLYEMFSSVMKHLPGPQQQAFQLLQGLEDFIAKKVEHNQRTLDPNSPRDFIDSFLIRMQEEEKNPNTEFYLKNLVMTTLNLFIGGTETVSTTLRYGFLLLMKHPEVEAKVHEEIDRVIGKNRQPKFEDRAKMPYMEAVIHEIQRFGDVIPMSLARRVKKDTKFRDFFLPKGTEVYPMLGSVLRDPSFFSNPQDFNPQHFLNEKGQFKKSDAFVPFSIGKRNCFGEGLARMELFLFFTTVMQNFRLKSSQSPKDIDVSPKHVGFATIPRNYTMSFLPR

[6] = molecular target: Cytochrome P450 2D6 (Homo sapiens, UniProt P10635); experiment: Drug level in human recombinant CYP2D6 expressed in insect cells coexpressing NADPH-P450 reductase measured per pmol of enzyme treated with 50 uM cinobufagin at 37 degC after 30 mins by UFLC-DAD-ESI-MS analysis; conditions: 0.5 h
Cytochrome P450 2D6, sequence (P10635 whole entry): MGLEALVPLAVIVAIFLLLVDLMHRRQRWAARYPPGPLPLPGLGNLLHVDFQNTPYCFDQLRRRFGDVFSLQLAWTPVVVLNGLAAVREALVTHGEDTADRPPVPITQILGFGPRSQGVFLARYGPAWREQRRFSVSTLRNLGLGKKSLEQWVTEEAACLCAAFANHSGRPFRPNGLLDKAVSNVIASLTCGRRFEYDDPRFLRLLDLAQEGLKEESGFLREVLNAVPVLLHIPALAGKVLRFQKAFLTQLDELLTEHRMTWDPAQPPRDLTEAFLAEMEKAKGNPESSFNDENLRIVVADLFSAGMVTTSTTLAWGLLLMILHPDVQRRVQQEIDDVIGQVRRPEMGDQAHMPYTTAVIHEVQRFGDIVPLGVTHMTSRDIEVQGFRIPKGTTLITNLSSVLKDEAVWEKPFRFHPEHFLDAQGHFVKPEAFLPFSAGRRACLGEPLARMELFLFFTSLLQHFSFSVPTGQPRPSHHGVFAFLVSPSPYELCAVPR

[7] = test system: Liver microsome; experiment: Drug metabolism in human liver microsomes assessed as 1alpha-hydroxylcinobufagin formation at 100 uM at 37 degC after 30 mins by UFLC-ESI-MS analysis in presence of NADPH-generating system; type: ADME; conditions: 0.5 h
Summary of the method: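 CB (100 µM; acetonitrile ≤1% final) was incubated with pooled HLM (0.3 mg/ml) plus NADPH-generating system (1 mM NADP+, 10 mM glucose 6-phosphate, 1 unit/ml G6PDH, 4 mM MgCl2) in pH 7.4 phosphate buffer at 37°C for 30 min. Products were identified by UFLC-ESI-MS and quantified by UFLC-DAD at 294 nm.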

[8] = Drug metabolism in Swiss-Hauschka (ICR) mouse liver microsomes assessed as 5beta-hydroxylcinobufagin formation at 100 uM at 37 degC after 30 mins by UFLC-ESI-MS analysis in presence of NADPH-generating system; type: ADME; conditions: 0.5 h; summary of the method: as §1
[9] = test system: Liver microsome; experiment: Drug metabolism in human liver microsomes assessed as 5beta-hydroxylcinobufagin formation at 100 uM at 37 degC after 30 mins […] in presence of 50 uM triethylenethiophosphoramide CYP2B6 inhibitor; type: ADME; conditions: 0.5 h
[10] = test system: Liver microsome; experiment: Drug metabolism in human liver microsomes assessed as 1alpha-hydroxylcinobufagin formation at 100 uM at 37 degC after 30 mins […] in presence of 10 uM sulfaphenazole CYP2C9 inhibitor; type: ADME; conditions: 0.5 h
[11] = Drug metabolism in cynomolgus monkey liver microsomes assessed as 1alpha-hydroxylcinobufagin formation at 100 uM at 37 degC after 30 mins by UFLC-ESI-MS analysis in presence of 10 uM furafylline CYP1A2 inhibitor; type: ADME, Macaca fascicularis; conditions: 0.5 h
Summary of the method: (§2)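 Chemical inhibition: selective P450 inhibitors (furafylline, sulfaphenazole, ketoconazole) added to liver microsome incubations in 100 mM potassium phosphate pH 7.4 with NADPH-generating system at 37°C. Hydroxylated metabolite formation quantified by UFLC at 294 nm against standards. Mean ± S.D. of three experiments in duplicate.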

[12] = test system: Liver microsome; experiment: Drug metabolism in beagle dog liver microsomes assessed as 1alpha-hydroxylcinobufagin formation at 100 uM at 37 degC after 30 mins by UFLC-ESI-MS analysis; type: ADME, Canis lupus familiaris; conditions: 0.5 h, read-out: Km(app); summary of the method: as §1
[13] = Drug metabolism in Swiss-Hauschka (ICR) mouse liver microsomes assessed as 5beta-hydroxylcinobufaginn formation per mg of protein at 100 uM at 37 degC after 30 mins by UFLC-ESI-MS analysis; type: ADME; conditions: 0.5 h; summary of the method: as §1
[14] = Drug metabolism in Colony-bred Chinese Bama minipig liver microsomes assessed as 1alpha-hydroxylcinobufagin formation at 100 uM at 37 degC after 30 mins by UFLC-ESI-MS analysis in presence of 1 uM ketoconazole CYP3A4 inhibitor; type: ADME, Sus scrofa; conditions: pig, 0.5 h; summary of the method: as §2
[15] = Drug metabolism in cynomolgus monkey liver microsomes assessed as 1alpha-hydroxylcinobufagin formation at 100 uM at 37 degC after 30 mins by UFLC-ESI-MS analysis in presence of 1 uM ketoconazole CYP3A4 inhibitor; type: ADME, Macaca fascicularis; conditions: 0.5 h; summary of the method: as §2
[16] = Drug metabolism in cynomolgus monkey liver microsomes assessed as 1alpha-hydroxylcinobufagin formation per mg of protein at 100 uM at 37 degC after 30 mins by UFLC-ESI-MS analysis; type: ADME, Macaca fascicularis; conditions: 0.5 h; summary of the method: as §1
[17] = test system: Liver microsome; experiment: Drug metabolism in human liver microsomes assessed as 5beta-hydroxylcinobufagin formation at 100 uM at 37 degC after 30 mins […] in presence of 50 uM clomethiazole CYP2E1 inhibitor; type: ADME; conditions: 0.5 h
[18] = Drug metabolism in Swiss-Hauschka (ICR) mouse liver microsomes assessed as 1alpha-hydroxylcinobufagin formation at 100 uM at 37 degC after 30 mins by UFLC-ESI-MS analysis in presence of 10 uM furafylline CYP1A2 inhibitor; type: ADME; conditions: 0.5 h; summary of the method: as §2

SMILES	Retention_time [1] [min]	Drug metabolism [2]	Drug metabolism [3]	Drug metabolism [4] [pmol/min]	Drug metabolism [5] [pmol/min]	Drug metabolism [6] [pmol/min]	Drug metabolism [7]	Drug metabolism [8]	Drug metabolism [9]	Drug metabolism [10]	Drug metabolism [11]	Km [12] [µM]	Vmax [13] [nmol/min/mg]	Drug metabolism [14]	Drug metabolism [15]	Vmax [16] [nmol/min/mg]	Drug metabolism [17]	Drug metabolism [18]
CC(=O)O[C@H]1[C@H]2O[C@]23[C@@H]2CC[C@@H]4C[C@@H](O)C[C@H](O)[C@]4(C)[C@H]2CC[C@]3(C)[C@H]1c1ccc(=O)oc1	7.35	metabolite_detected	metabolite_detected	14.01	< 0.01	< 0.01												
CC(=O)O[C@H]1[C@H]2O[C@]23[C@@H]2CC[C@@H]4C[C@@H](O)CC[C@]4(C)[C@H]2CC[C@]3(C)[C@H]1c1ccc(=O)oc1 [CINOBUFAGIN]							metabolite_detected	metabolite_detected	metabolite_detected	metabolite_detected	metabolite_detected	3.3	6.51	metabolite_not_detected	metabolite_not_detected	2.12	metabolite_detected	metabolite_detected
CC(=O)O[C@H]1[C@H]2O[C@]23[C@@H]2CC[C@]4(O)C[C@@H](O)CC[C@]4(C)[C@H]2CC[C@]3(C)[C@H]1c1ccc(=O)oc1 [CINOBUFOTALIN]	7.6	metabolite_detected	metabolite_detected	26.02	< 0.01	< 0.01												
